{"data": "Measured values from different studies", "organism": "Trypanosoma cruzi", "effect on": "parasite growth", "note": "Lines come from different studies, so protocols differ."}
{"SMILES": "C[Si](C)(C)c1cc(C(=O)[C@H](Cc2ccccc2)NC(=O)[C@H](Cc2ccccc2)NC(=O)N2CCOCC2)no1 (mixture of isomers)", "system": "TULAHUEN", "conditions": "intracellular, amastigote", "IC50": "> 64 µM"}
{"SMILES": "CCCCCCCCCCCCCC#CC(=O)O", "system": "rat Myoblast, TULAHUEN", "conditions": "intracellular, amastigote", "IC50": "20.2 µg/mL"}
{"SMILES": "O=C(Cn1ccnc1[N+](=O)[O-])NCc1ccccc1", "conditions": "epimastigote", "IC50": "23 µM"}
{"SMILES": "COc1ccc(Nc2nc(-c3ccc(C)cc3)nc3ccccc23)cc1", "test": "imaging", "system": "U2OS", "conditions": "intracellular, amastigote", "IC50": "3.09 µM"}
{"SMILES": "O=C(Cn1ccnc1[N+](=O)[O-])NCc1ccccc1", "system": "L929, TULAHUEN", "conditions": "7 days, intracellular, amastigote", "IC50": "3.84 µM"}
{"SMILES": "O=C(Nc1ccc2c(c1)B(O)OC2)Nc1ccc(F)c(C(F)(F)F)c1", "system": "TULAHUEN", "conditions": "intracellular, amastigote", "IC50": "6.6 µM"}
{"SMILES": "C=C1CC[C@@H](O)[C@]2(C)CC[C@H]3C(=C)C(=O)O[C@@H]3[C@@H]12", "conditions": "72 h, epimastigote", "IC50": "> 50 µM"}
{"SMILES": "Fc1ccccc1-c1nc(N2CCC(c3ccccn3)C2)c2ccccc2n1 (stereo not shown)", "test": "imaging", "system": "U2OS", "conditions": "intracellular, amastigote", "IC50": "5.37 µM"}
{"SMILES": "O=C(Nc1ccnc(C(F)(F)F)c1)Nc1cccc2c1OC(F)(F)O2", "system": "TULAHUEN", "conditions": "intracellular, amastigote", "IC50": "2.9 µM"}
{"SMILES": "FC(F)(F)c1ccccc1-c1nc(N2CCC(c3ccccn3)C2)c2ccccc2n1 (stereo not shown)", "test": "imaging", "system": "U2OS", "conditions": "intracellular, amastigote", "IC50": "7.43 µM"}
{"SMILES": "O=C(N[C@@H](Cc1ccccc1)C(=O)c1ncc(-c2ccccc2)s1)[C@H](Cc1ccccc1)NC(=O)N1CCOCC1", "system": "TULAHUEN", "conditions": "intracellular, amastigote", "IC50": "19.8 µM"}
{"SMILES": "Oc1cccc(-c2nc(N3CCC(c4ccccn4)C3)c3ccccc3n2)c1 (stereo not shown)", "test": "imaging", "system": "U2OS", "conditions": "intracellular, amastigote", "IC50": "4.22 µM"}
{"SMILES": "O=C(N[C@H](CCc1ccccc1)C(=O)c1cc(Cc2ccccc2)on1)[C@H](Cc1ccccc1)NC(=O)N1CCOCC1", "system": "TULAHUEN", "conditions": "intracellular, amastigote", "IC50": "> 64 µM"}
{"SMILES": "C[C@@H]1[C@H](O)[C@@H](C)/C=C/C=C/C=C/C=C/C=C/C=C/C=C/[C@H](O[C@@H]2O[C@H](C)[C@@H](O)[C@H](N)[C@@H]2O)C[C@@H]2O[C@](O)(C[C@@H](O)C[C@@H](O)[C@H](O)CC[C@@H](O)C[C@@H](O)CC(=O)O[C@H]1C)C[C@H](O)[C@H]2C(=O)O", "system": "NIH3T3, TULAHUEN", "conditions": "96 h, intracellular, amastigote", "IC50": "0.48 µM"}
{"SMILES": "O=C(N[C@@H](Cc1ccccc1)C(=O)c1cc(-c2ccccc2)on1)[C@H](Cc1ccccc1)NC(=O)N1CCOCC1 (single isomer, unassigned)", "system": "TULAHUEN", "conditions": "intracellular, amastigote", "IC50": "> 64 µM"}
{"SMILES": "c1ccc2c(N3CCCCC3)nc(-c3cnccn3)nc2c1", "test": "imaging", "system": "U2OS", "conditions": "intracellular, amastigote", "IC50": "18.6 µM"}
